Columns and labels:
[1] = biological target: Sigma non-opioid intracellular receptor 1 (Homo sapiens, UniProt Q99720); assay: Displacement of [3H]-Pentazocine from human recombinant sigma1 receptor expressed in HEKT cells after 90 mins by microbeta scintillation counting method
[2] = biological target: 5-hydroxytryptamine receptor 2B (Homo sapiens, UniProt P41595); assay: Displacement of [3H]-LSD from human recombinant 5-HT2B receptor stably expressed in HEK cells after 90 mins by microbeta scintillation counting method
Summary of the method: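 Radioligand binding run by the NIMH Psychoactive Drug Screening Program. Otherwise Ki comes from sigmoidal curve fits of triplicate measurements in a single experiment, or is averaged over repeated experiments each run in triplicate.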

5-hydroxytryptamine receptor 2B, sequence (P41595 whole entry): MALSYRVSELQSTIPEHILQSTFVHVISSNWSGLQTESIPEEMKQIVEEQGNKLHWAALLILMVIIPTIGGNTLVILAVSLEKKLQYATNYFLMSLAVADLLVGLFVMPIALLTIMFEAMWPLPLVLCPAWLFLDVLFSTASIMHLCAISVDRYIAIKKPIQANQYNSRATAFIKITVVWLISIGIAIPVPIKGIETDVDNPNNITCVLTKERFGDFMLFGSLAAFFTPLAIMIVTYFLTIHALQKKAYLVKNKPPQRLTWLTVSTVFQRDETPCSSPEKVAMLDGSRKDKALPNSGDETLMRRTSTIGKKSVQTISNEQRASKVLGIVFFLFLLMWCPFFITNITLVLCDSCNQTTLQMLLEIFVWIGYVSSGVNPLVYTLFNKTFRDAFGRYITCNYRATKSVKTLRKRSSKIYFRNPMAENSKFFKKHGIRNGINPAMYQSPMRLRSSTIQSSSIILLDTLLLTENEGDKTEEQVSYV
Sigma non-opioid intracellular receptor 1, sequence (Q99720 whole entry): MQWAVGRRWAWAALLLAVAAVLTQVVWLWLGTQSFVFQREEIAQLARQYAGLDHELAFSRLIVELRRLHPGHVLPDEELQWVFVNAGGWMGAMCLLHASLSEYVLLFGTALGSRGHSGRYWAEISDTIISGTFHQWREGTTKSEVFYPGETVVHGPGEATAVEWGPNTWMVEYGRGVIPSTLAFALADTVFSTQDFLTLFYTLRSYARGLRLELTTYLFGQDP

Row | Ki [1] [nM] | Structure (SMILES) | Ki [2] [nM]
1 | 12.6 | CC[C@H]1c2cc(-c3ccccc3)ccc2OC[C@@]1(C)N | 
2 |  | CC[C@H]1c2ccc3ccccc3c2OC[C@@]1(C)N | 2.51
